Experimental data as given in ChEMBL document CHEMBL1811872, “Tryptophan 2,3-dioxygenase (TDO) inhibitors. 3-(2-(pyridyl)ethenyl)indoles as potential anticancer immunomodulators” (J Med Chem, 2011).
Values after ≈ are worked out from the molar mass of the structure shown.

Tests used:
[1] = molecular target: T1, MAO-B (amine oxidase [flavin-containing] B) (Homo sapiens, UniProt P27338); assay: Inhibition of MAO-B at 10 uM relative to control
T1 sequence (P27338 whole entry): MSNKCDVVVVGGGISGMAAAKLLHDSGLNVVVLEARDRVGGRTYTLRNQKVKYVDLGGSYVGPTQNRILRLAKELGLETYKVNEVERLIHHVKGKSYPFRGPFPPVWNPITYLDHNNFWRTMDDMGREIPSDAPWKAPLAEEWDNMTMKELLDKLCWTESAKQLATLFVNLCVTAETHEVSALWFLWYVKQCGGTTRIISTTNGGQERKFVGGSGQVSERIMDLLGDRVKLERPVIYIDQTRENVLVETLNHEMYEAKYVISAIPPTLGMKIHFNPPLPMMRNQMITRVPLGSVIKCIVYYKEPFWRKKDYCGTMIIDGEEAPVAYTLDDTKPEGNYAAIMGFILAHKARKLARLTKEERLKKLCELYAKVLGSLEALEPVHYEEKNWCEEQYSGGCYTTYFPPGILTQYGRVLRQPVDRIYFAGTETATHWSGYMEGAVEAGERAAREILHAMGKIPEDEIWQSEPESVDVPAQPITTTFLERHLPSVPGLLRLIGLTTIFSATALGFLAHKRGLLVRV

[2] = molecular target: T2, MAO-A (amine oxidase [flavin-containing] A) (Homo sapiens, UniProt P21397); assay: Inhibition of MAO-A at 10 uM relative to control
T2 sequence (P21397 whole entry): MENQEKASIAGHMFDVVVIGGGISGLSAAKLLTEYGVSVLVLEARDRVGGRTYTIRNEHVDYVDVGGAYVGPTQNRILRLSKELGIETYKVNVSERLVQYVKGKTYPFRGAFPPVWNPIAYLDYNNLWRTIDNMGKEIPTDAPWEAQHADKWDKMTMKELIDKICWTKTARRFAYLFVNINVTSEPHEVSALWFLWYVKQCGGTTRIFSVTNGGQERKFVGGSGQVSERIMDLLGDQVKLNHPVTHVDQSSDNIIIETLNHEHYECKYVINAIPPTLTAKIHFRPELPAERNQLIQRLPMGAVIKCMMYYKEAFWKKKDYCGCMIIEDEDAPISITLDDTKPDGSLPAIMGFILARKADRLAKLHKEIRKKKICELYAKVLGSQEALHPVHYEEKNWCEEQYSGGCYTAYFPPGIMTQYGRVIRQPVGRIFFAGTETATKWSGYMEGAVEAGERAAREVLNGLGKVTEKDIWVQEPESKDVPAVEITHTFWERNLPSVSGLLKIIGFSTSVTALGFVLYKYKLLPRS

[3] = Plasma concentration in DBA/2 mouse at 160 mg/kg/day, po administered for 7 days with water; assay type: ADME, organism-based; set-up: route oral
Summary of the method: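 DBA/2 mice received the compound dissolved in drinking water (1 mg/mL) ad libitum. Mean water intake was 4.0 mL/mouse/day, giving about 160 mg/kg/day. Plasma levels of compound, L-Trp and kynurenine were measured at days 0, 1, 2 and 7.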

[4] = Cytotoxicity against mouse P815B cells […] by MTT assay; assay type: functional; settings: read-out: LD50 (the source's name)
[5] = Chemical stability of the compound in phosphate buffered saline assessed as compound remaining at pH 7.4 after 1.5 hrs; assay type: physicochemical; settings: read-out: Stability
Summary of the method: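 Compound was incubated in phosphate-buffered saline, pH 7.4, for 1.5 h; read-out was the percentage of compound recovered.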

[6] = molecular target: Tryptophan 2,3-dioxygenase (Mus musculus, UniProt P48776); assay: Inhibition of mouse TDO expressed in mouse P815B cells assessed as inhibition of tryptophan catabolism by measuring kynurenine production after 8 hrs by HPLC analysis; assay type: cell-based
Chain of Tryptophan 2,3-dioxygenase (Mus musculus, UniProt P48776) (P48776 whole entry): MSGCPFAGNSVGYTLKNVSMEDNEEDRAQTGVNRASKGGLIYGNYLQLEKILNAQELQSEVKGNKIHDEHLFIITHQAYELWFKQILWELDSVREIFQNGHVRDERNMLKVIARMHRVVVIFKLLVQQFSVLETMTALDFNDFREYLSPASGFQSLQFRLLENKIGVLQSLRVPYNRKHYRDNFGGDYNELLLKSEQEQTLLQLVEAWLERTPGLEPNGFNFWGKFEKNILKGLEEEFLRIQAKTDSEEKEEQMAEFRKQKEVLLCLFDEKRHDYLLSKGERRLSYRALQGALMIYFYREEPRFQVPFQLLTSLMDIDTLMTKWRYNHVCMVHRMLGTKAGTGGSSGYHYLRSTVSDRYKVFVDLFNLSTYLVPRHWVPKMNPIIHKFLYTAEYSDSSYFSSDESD

[7] = Solubility of the compound in phosphate buffered saline at pH 7.4; assay type: physicochemical
Summary of the method: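 Solubility was measured experimentally in phosphate buffer (PBS), pH 7.4, at room temperature.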

Mus musculus = assay: Toxicity in mouse P815B cells expressing TDO xenografted immunized mouse at 160 mg/kg/day, po administered with water; assay type: organism-based; set-up: route oral; settings: in vivo
[8] = molecular target: Tryptophan 2,3-dioxygenase (Homo sapiens, UniProt P48775); assay: Competitive inhibition of human recombinant TDO expressed in Escherichia coli BL21 using L-tryptophan as substrate by measuring conversion of N-formylkynurenine into kynurenine after 30 mins by Michaelis-Menten steady state analysis
Chain of Tryptophan 2,3-dioxygenase (Homo sapiens, UniProt P48775) (P48775 whole entry): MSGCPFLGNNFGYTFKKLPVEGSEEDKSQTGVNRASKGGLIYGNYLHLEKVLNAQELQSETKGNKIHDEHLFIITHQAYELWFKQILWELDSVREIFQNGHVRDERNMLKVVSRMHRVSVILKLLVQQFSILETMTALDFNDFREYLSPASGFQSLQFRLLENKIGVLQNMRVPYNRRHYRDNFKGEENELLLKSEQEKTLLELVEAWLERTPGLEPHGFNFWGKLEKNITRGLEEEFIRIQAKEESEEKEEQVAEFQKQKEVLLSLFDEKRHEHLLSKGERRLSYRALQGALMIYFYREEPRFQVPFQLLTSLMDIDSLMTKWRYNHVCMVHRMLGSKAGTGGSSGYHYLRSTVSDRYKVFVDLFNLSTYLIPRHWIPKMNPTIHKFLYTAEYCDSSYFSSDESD

[9] = molecular target: 5-hydroxytryptamine receptor 2B (Homo sapiens, UniProt P41595); assay: Displacement of [125I](+/-)-DOI from human 5HT2B receptor
Chain of 5-hydroxytryptamine receptor 2B (P41595 whole entry): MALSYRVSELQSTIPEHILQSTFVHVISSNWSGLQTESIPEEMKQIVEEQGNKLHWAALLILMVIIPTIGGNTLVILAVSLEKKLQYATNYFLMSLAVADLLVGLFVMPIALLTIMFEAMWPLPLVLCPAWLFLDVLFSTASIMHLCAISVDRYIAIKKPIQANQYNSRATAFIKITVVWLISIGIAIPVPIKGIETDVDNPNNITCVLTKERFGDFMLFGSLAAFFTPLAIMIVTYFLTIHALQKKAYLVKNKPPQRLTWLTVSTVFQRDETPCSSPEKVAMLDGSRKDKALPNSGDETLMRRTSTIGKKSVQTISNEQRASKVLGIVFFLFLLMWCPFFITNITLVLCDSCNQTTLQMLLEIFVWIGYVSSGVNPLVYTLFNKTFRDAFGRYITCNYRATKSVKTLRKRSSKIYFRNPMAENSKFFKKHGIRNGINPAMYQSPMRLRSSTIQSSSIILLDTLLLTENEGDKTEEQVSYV

[10] = Displacement of [3H]prazosin from adrenergic alpha1 receptor
[11] = Displacement of [3H]RX821002 from adrenergic alpha2 receptor

SMILES: Fc1ccc2c(/C=C/c3nnn[nH]3)c[nH]c2c1
- inhibition at 10 µM [1]: < 10%
- inhibition at 10 µM [2]: < 10%
- concentration at 168 h [3]: 60000 nM
- CC50 [4]: > 400000 nM
- remaining at 1.5 h [5]: 93.3%
- IC50 [6]: 2000 nM
- solubility [7]: > 300 µM
- Activity (Mus musculus): Non-toxic

SMILES: O=C(O)/C=C/c1c[nH]c2cc(F)ccc12
- concentration at 168 h [3]: 1400 nM
- CC50 [4]: > 400000 nM
- remaining at 1.5 h [5]: 92.9%
- IC50 [6]: 3000 nM
- solubility [7]: > 300 µM
- Ki [8]: 32400 nM

SMILES: Fc1ccc2c(/C=C/c3cccnc3)c[nH]c2c1
- concentration at 168 h [3]: 100 nM
- CC50 [4]: > 80000 nM
- remaining at 1.5 h [5]: 67.6%
- IC50 [6]: 1000 nM
- solubility [7]: 92 µM (≈ 21.9 µg/mL)

SMILES: COc1cc(CC(C)N)c(OC)cc1I (racemic)
- Ki [9]: 2 nM

SMILES: COc1cc2nc(N3CCN(C(=O)c4ccco4)CC3)nc(N)c2cc1OC [PRAZOSIN]
- Ki [10]: 0.071 nM

SMILES: COC(=O)[C@@H]1[C@H]2C[C@H]3c4[nH]c5ccccc5c4CCN3C[C@@H]2CC[C@@H]1O [YOHIMBINE]
- Ki [11]: 33 nM
